Values after ≈ are worked out from the molar mass of the structure shown. Active and inactive are the calls of the source. The rule behind the calls is not given here.
How the values were obtained:
[1] = system: Torulaspora delbrueckii; test: Antifungal activity against Candida coliculosa C 122-2000 after 48 hrs by CLSI M27-A2 method; assay type: functional
Summary of the method: (§1)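 Broth microdilution per CLSI M27-A2 in RPMI-1640, with twofold dilutions giving final 250–0.98 µg/mL. The inoculum was modified to 1–5 × 10⁴ CFU/mL instead of 1–5 × 10³, with ketoconazole and amphotericin B as positive controls. MIC was the lowest concentration giving total growth inhibition, read visually. Strains were grown on Sabouraud-chloramphenicol agar for 24 h at 37 °C.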

[2] = system: Candida albicans; test: Antifungal activity against Candida albicans ATCC 10231 pre-incubated for 4 days analysed after 24 hrs by CLSI M27-A2 method; assay type: functional
Summary of the method: (§2)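 Twofold maleimide dilutions (1000–0.98 µg/mL) in complete M27-A2 medium without inoculum were held at 37 °C, with one plate row filled on each of 7 consecutive days to give 0–7 days of pre-incubation. All wells were then inoculated with C. albicans ATCC 10231 at 1–5 × 10⁴ CFU/mL and incubated for 24 h at 37 °C. MIC was read per row, in duplicate.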

[3] = system: Pichia kudriavzevii; test: Antifungal activity against Candida krusei C 117-2000 after 48 hrs by CLSI M27-A2 method; assay type: functional; summary of the method: as §1
[4] = system: Candida albicans; test: Antifungal activity against Candida albicans C 128-2000 after 48 hrs by CLSI M27-A2 method; assay type: functional; summary of the method: as §1
[5] = system: Candida albicans; test: Antifungal activity against Candida albicans ATCC 10231 pre-incubated for 2 days analysed after 24 hrs by CLSI M27-A2 method; assay type: functional; summary of the method: as §2
[6] = system: Candida albicans; test: Antifungal activity against Candida albicans ATCC 10231 preincubated for 7 days analysed after 24 hrs by CLSI M27-A2 method; assay type: functional; summary of the method: as §2
[7] = system: Candida albicans; test: Antifungal activity against Candida albicans C 126-2000 after 48 hrs by CLSI M27-A2 method; assay type: functional; summary of the method: as §1
[8] = system: Candida albicans; test: Antifungal activity against Candida albicans ATCC 10231 after 48 hrs by CLSI M27-A2 method; assay type: functional; settings: ATCC 10231, 48 h; summary of the method: as §1
[9] = system: Candida parapsilosis; test: Antifungal activity against Candida parapsilosis C 124-2000 after 48 hrs by CLSI M27-A2 method; assay type: functional; settings: Lodderomyces parapsilosis; summary of the method: as §1
[10] = system: Candida albicans; test: Antifungal activity against Candida albicans ATCC 10231 after 24 hrs by CLSI M27-A2 method; assay type: functional; settings: ATCC 10231, 24 h; summary of the method: as §1
[11] = system: Candida albicans; test: Antifungal activity against Candida albicans ATCC 10231 pre-incubated for 6 days analysed after 24 hrs by CLSI M27-A2 method; assay type: functional; summary of the method: as §2
[12] = system: Candida albicans; test: Antifungal activity against Candida albicans C 125-2000 after 48 hrs by CLSI M27-A2 method; assay type: functional; summary of the method: as §1
[13] = system: Candida albicans; test: Antifungal activity against Candida albicans ATCC 10231 pre-incubated for 1 day analysed after 24 hrs by CLSI M27-A2 method; assay type: functional; summary of the method: as §2
[14] = system: Candida albicans; test: Antifungal activity against Candida albicans ATCC 10231 pre-incubated for 3 days analysed after 24 hrs by CLSI M27-A2 method; assay type: functional; summary of the method: as §2
[15] = system: Candida albicans; test: Antifungal activity against Candida albicans ATCC 10231 pre-incubated for 5 days analysed after 24 hrs by CLSI M27-A2 method; assay type: functional; summary of the method: as §2
[16] = system: Candida albicans; test: Antifungal activity against Candida albicans C 127-2000 after 48 hrs by CLSI M27-A2 method; assay type: functional; summary of the method: as §1
[17] = system: Kluyveromyces marxianus; test: Antifungal activity against Candida kefyr C 123-2000 after 48 hrs by CLSI M27-A2 method; assay type: functional; summary of the method: as §1
[18] = system: Candida tropicalis; test: Antifungal activity against Candida tropicalis C 137-1997 after 48 hrs by CLSI M27-A2 method; assay type: functional; summary of the method: as §1
[19] = system: Candida albicans; test: Antifungal activity against Candida albicans C 130-2000 after 48 hrs by CLSI M27-A2 method; assay type: functional; summary of the method: as §1
[20] = system: Candida albicans; test: Antifungal activity against Candida albicans C 129-2000 after 48 hrs by CLSI M27-A2 method; assay type: functional; summary of the method: as §1
[21] = system: Candida albicans; test: Antifungal activity against Candida albicans ATCC 10231 within 90 mins by time-to-kill study; assay type: functional, organism-based
Summary of the method: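 C. albicans ATCC 10231 (2–2.5 × 10⁴ CFU/mL) in 5 mL RPMI-1640 was exposed to 1× MFC of compound at 37 °C with agitation. 10 µL samples taken at 0, 30, 60, 90 and 120 min, and at 4, 8, 12 and 24 h, were plated on drug-free SDA and colonies counted after 24–48 h at 37 °C. Run in duplicate.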

[22] = system: Nakaseomyces glabratus; test: Antifungal activity against Candida glabrata C 115-2000 after 48 hrs by CLSI M27-A2 method; assay type: functional; summary of the method: as §1
[23] = system: Clavispora lusitaniae; test: Antifungal activity against Candida lusitaniae C 131-2000 after 48 hrs by CLSI M27-A2 method; assay type: functional; summary of the method: as §1

SMILES | MFC [1] [µg/mL] | MIC [1] [µg/mL] | MIC [2] [µg/mL] | MFC [3] [µg/mL] | MIC [3] [µg/mL] | MFC [4] [µg/mL] | MIC [4] [µg/mL] | MIC [5] [µg/mL] | MIC [6] [µg/mL] | MFC [7] [µg/mL] | MIC [7] [µg/mL] | MFC [8] [µg/mL] | MIC [8] [µg/mL] | MFC [9] [µg/mL] | MIC [9] [µg/mL] | MIC [10] [µg/mL] | MIC [11] [µg/mL] | MFC [12] [µg/mL] | MIC [12] [µg/mL] | MIC [13] [µg/mL] | also measured
O=C1C=CC(=O)N1CCc1ccccc1 | 7.81 (≈ 38.8 µM) | 1.95 (≈ 9.69 µM) | 31.2 (≈ 155 µM) | 7.8 (≈ 38.8 µM) | 3.9 (≈ 19.4 µM) | 7.81 (≈ 38.8 µM) | 3.9 (≈ 19.4 µM) | 7.8 (≈ 38.8 µM) | 500 (≈ 2480 µM) | 7.81 (≈ 38.8 µM) | 3.9 (≈ 19.4 µM) | 7.8 (≈ 38.8 µM) | 3.9 (≈ 19.4 µM) | 3.9 (≈ 19.4 µM) | 3.9 (≈ 19.4 µM) | 3.9 (≈ 19.4 µM) | 250 (≈ 1240 µM) | 1.95 (≈ 9.69 µM) | 1.95 (≈ 9.69 µM) | 3.9 (≈ 19.4 µM) | MIC [14]: 7.8 µg/mL (≈ 38.8 µM); MIC [15]: 125 µg/mL (≈ 621 µM); MFC [16]: 3.9 µg/mL (≈ 19.4 µM); MIC [16]: 1.95 µg/mL (≈ 9.69 µM); MFC [17]: 3.9 µg/mL (≈ 19.4 µM); MIC [17]: 3.9 µg/mL (≈ 19.4 µM); MFC [18]: 32.2 µg/mL (≈ 160 µM); MIC [18]: 15.8 µg/mL (≈ 78.3 µM); MFC [19]: 1.95 µg/mL (≈ 9.69 µM); MIC [19]: 1.95 µg/mL (≈ 9.69 µM); MFC [20]: 1.95 µg/mL (≈ 9.69 µM); MIC [20]: 1.95 µg/mL (≈ 9.69 µM); Activity [21]: Active; MFC [22]: 3.9 µg/mL (≈ 19.4 µM); MIC [22]: 1.95 µg/mL (≈ 9.69 µM); MFC [23]: 7.8 µg/mL (≈ 38.8 µM); MIC [23]: 3.9 µg/mL (≈ 19.4 µM)
O=C1C=CC(=O)N1CCCc1ccccc1 | 32.2 (≈ 150 µM) | 3.9 (≈ 18.1 µM) | 15.8 (≈ 73.2 µM) | 7.8 (≈ 36.2 µM) | 3.9 (≈ 18.1 µM) | 7.81 (≈ 36.3 µM) | 3.9 (≈ 18.1 µM) | 3.9 (≈ 18.1 µM) | 1000 (≈ 4650 µM) | 1.95 (≈ 9.06 µM) | 0.97 (≈ 4.51 µM) | 7.8 (≈ 36.2 µM) | 3.9 (≈ 18.1 µM) | 3.9 (≈ 18.1 µM) | 3.9 (≈ 18.1 µM) | 3.9 (≈ 18.1 µM) | 125 (≈ 581 µM) | 1.95 (≈ 9.06 µM) | 0.97 (≈ 4.51 µM) | 3.9 (≈ 18.1 µM) | MIC [14]: 15.8 µg/mL (≈ 73.2 µM); MIC [15]: 62.5 µg/mL (≈ 290 µM); MFC [16]: 3.9 µg/mL (≈ 18.1 µM); MIC [16]: 1.95 µg/mL (≈ 9.06 µM); MFC [17]: 7.81 µg/mL (≈ 36.3 µM); MIC [17]: 15.8 µg/mL (≈ 73.2 µM); MFC [18]: 32.2 µg/mL (≈ 150 µM); MIC [18]: 15.8 µg/mL (≈ 73.2 µM); MFC [19]: 1.95 µg/mL (≈ 9.06 µM); MIC [19]: 0.97 µg/mL (≈ 4.51 µM); MFC [20]: 3.9 µg/mL (≈ 18.1 µM); MIC [20]: 1.95 µg/mL (≈ 9.06 µM); Activity [21]: Active; MFC [22]: 3.9 µg/mL (≈ 18.1 µM); MIC [22]: 1.95 µg/mL (≈ 9.06 µM); MFC [23]: 7.8 µg/mL (≈ 36.2 µM); MIC [23]: 1.95 µg/mL (≈ 9.06 µM)
O=C1C=CC(=O)N1CCCCc1ccccc1 | 3.9 (≈ 17 µM) | 3.9 (≈ 17 µM) | 31.2 (≈ 136 µM) | 15.8 (≈ 68.7 µM) | 7.8 (≈ 34 µM) | 1.95 (≈ 8.5 µM) | 0.97 (≈ 4.23 µM) | 3.9 (≈ 17 µM) | 1000 (≈ 4360 µM) | 1.95 (≈ 8.5 µM) | 0.97 (≈ 4.23 µM) | 7.8 (≈ 34 µM) | 3.9 (≈ 17 µM) | 7.8 (≈ 34 µM) | 1.95 (≈ 8.5 µM) | 3.9 (≈ 17 µM) | 250 (≈ 1090 µM) | 1.95 (≈ 8.5 µM) | 0.97 (≈ 4.23 µM) | 3.9 (≈ 17 µM) | MIC [14]: 15.8 µg/mL (≈ 68.7 µM); MIC [15]: 125 µg/mL (≈ 545 µM); MFC [16]: 3.9 µg/mL (≈ 17 µM); MIC [16]: 1.95 µg/mL (≈ 8.5 µM); MFC [17]: 7.81 µg/mL (≈ 34.1 µM); MIC [17]: 1.95 µg/mL (≈ 8.5 µM); MFC [18]: 32.2 µg/mL (≈ 141 µM); MIC [18]: 15.8 µg/mL (≈ 68.7 µM); MFC [19]: 3.9 µg/mL (≈ 17 µM); MIC [19]: 1.95 µg/mL (≈ 8.5 µM); MFC [20]: 1.95 µg/mL (≈ 8.5 µM); MIC [20]: 0.97 µg/mL (≈ 4.23 µM); Activity [21]: Active; MFC [22]: 3.9 µg/mL (≈ 17 µM); MIC [22]: 1.95 µg/mL (≈ 8.5 µM); MFC [23]: 3.9 µg/mL (≈ 17 µM); MIC [23]: 3.9 µg/mL (≈ 17 µM)

Reference: ChEMBL document CHEMBL1143889, “N-Phenyl and N-phenylalkyl-maleimides acting against Candida spp.: time-to-kill, stability, interaction with maleamic acids” (2008)
